Calls of active or inactive are those of the source. No cut-off for these calls is given here.
Assays:
Progesterone receptor = target: T1, Progesterone receptor (Homo sapiens, UniProt P06401); assay: Binding affinity to progesterone receptor by PRB assay
T1 sequence (P06401 whole entry): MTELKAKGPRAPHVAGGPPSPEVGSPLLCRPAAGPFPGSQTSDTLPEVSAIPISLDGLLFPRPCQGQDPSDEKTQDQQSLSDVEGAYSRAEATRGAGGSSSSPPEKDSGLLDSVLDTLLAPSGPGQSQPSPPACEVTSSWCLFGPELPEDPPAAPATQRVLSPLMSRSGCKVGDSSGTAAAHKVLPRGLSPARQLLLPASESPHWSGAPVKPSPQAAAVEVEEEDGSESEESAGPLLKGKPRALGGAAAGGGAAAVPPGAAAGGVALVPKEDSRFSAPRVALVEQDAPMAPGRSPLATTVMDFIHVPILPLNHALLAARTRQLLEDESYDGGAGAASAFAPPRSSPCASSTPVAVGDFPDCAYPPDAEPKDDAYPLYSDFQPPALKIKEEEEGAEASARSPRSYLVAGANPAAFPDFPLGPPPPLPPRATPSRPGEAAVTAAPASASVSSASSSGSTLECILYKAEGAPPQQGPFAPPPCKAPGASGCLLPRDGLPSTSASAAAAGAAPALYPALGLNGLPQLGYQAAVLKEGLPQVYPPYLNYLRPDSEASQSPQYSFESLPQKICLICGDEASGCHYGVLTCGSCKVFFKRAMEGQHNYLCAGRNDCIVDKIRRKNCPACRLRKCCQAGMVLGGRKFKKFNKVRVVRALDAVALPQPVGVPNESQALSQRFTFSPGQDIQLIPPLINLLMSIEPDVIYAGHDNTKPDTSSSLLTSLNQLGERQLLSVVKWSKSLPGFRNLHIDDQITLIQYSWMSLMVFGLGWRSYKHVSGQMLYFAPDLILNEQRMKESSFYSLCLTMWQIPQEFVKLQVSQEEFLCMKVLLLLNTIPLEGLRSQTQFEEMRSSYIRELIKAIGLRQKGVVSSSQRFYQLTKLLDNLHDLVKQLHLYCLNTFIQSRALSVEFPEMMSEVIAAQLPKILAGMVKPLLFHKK

[1] = Artificial human sebum-water partition coefficient, log K of the compound; type: physicochemical
In short: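 About 5 mg artificial human sebum, spiked with drug at 1 mg/250 μL sebum, was equilibrated with 1 mL saturated aqueous solution at 37 C for 15 h. Drug concentration in the aqueous phase was then analysed, and the sebum–water partition coefficient was derived from it.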

Syrian golden hamster [2] = assay: Inhibition of cholesterol ester in Syrian golden hamster ear model for sebum at 1% administered topically BID 5 days a week for 2 weeks measured 18 to 24 hrs after the final dose; type: functional, Mesocricetus auratus
Syrian golden hamster [3] = assay: Inhibition of wax ester in Syrian golden hamster ear model for sebum at 1% administered topically BID 5 days a week for 2 weeks measured 18 to 24 hrs after the final dose; type: functional, Mesocricetus auratus
[4] = Octanol-buffer partition coefficient, log D at pH 7.4; type: physicochemical; details: read-out: LogD7.4
Androgen receptor [5] = target: T2, Androgen receptor (Homo sapiens, UniProt P10275); assay: Displacement of [3H]DHT from human AR expressed in baculovirus Sf9 cells system by scintillation counting
T2 sequence (P10275 whole entry): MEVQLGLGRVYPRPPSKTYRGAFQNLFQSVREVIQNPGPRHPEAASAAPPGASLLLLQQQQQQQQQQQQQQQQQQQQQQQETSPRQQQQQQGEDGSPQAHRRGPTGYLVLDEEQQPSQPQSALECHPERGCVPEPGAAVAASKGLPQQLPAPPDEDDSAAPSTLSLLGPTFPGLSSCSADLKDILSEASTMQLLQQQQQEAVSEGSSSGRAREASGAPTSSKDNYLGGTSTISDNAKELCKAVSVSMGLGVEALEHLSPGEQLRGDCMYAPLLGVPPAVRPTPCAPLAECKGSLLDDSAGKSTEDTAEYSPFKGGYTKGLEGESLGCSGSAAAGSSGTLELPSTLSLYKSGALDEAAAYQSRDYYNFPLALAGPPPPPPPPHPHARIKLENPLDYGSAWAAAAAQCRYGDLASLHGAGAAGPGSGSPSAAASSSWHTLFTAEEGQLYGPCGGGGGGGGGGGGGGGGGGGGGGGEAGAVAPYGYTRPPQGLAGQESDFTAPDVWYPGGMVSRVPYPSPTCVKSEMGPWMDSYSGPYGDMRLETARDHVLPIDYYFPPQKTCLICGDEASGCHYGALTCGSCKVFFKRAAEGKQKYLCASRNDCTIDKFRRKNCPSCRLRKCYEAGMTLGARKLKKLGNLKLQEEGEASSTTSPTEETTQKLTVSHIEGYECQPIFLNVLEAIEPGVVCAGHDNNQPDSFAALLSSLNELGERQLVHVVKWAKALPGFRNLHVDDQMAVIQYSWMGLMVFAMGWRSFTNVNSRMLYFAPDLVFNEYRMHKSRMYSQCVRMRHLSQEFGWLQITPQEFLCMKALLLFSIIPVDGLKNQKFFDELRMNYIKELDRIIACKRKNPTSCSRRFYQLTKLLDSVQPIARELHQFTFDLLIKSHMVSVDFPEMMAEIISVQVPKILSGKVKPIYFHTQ

Androgen receptor [6] = target: T2, Androgen receptor; assay: Antagonist activity at androgen receptor in human MDA-MB-453 cells coexpressing MMTV-ARE reporter gene assessed as inhibition of DHT-induced response; type: functional, cell-based
Syrian golden hamster [7] = assay: Inhibition of cholesterol ester in Syrian golden hamster ear model for sebum at 1.5% administered topically BID 5 days a week for 2 weeks measured 18 to 24 hrs after the final dose; type: functional, Mesocricetus auratus
Syrian golden hamster [8] = assay: Inhibition of wax ester in Syrian golden hamster ear model for sebum at 1.5% administered topically BID 5 days a week for 2 weeks measured 18 to 24 hrs after the final dose; type: functional, Mesocricetus auratus
Estrogen receptor = target: T3, Estrogen receptor (Homo sapiens, UniProt P03372); assay: Binding affinity to estrogen receptor
T3 sequence (P03372 whole entry): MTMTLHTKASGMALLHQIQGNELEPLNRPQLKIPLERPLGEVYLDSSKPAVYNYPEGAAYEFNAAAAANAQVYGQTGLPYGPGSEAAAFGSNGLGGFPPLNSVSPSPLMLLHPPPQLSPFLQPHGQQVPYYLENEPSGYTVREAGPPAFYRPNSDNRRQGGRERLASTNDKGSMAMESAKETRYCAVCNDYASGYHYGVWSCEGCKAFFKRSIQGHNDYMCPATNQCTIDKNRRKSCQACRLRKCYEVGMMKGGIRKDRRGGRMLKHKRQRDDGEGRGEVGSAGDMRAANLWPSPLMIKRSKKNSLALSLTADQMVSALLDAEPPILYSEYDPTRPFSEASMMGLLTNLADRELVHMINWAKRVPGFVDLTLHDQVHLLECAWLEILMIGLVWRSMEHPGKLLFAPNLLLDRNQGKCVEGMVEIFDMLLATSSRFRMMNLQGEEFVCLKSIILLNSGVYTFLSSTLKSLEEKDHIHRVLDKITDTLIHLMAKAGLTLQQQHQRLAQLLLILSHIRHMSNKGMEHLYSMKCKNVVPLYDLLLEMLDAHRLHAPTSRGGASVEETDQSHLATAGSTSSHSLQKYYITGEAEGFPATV

[9] = Binding affinity to thyroid hormone receptor
Glucocorticoid receptor = target: T4, Glucocorticoid receptor (Homo sapiens, UniProt P04150); assay: Binding affinity to glucocorticoid receptor
T4 sequence (P04150 whole entry): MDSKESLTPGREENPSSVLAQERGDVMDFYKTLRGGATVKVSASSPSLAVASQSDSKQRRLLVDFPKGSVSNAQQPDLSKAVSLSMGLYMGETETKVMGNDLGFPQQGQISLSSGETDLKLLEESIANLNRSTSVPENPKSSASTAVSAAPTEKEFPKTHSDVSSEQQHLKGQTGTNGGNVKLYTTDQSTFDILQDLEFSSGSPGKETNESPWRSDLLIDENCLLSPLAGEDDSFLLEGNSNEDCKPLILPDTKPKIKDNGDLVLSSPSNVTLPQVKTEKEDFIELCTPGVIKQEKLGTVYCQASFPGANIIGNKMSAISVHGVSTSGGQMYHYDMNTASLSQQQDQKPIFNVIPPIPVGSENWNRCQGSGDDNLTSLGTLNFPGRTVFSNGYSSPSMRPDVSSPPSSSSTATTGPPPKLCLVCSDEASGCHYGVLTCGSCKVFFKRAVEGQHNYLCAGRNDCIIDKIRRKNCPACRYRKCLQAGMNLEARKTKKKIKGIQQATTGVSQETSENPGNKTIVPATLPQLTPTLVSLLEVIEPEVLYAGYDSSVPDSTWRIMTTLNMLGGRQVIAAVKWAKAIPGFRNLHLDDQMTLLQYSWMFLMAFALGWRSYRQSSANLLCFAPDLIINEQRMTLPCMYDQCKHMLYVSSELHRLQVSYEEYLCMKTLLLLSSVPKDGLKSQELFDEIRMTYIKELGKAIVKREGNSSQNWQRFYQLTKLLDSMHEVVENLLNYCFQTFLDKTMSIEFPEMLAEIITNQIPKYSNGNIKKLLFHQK

[10] = Hamster sebum-water partition coefficient, log K of the compound; type: ADME
Syrian golden hamster [11] = assay: Inhibition of wax ester in Syrian golden hamster ear model for sebum administered topically BID 5 days a week for 2 weeks measured 18 to 24 hrs after the final dose; type: functional, Mesocricetus auratus
In short: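 Golden Syrian hamster ear model with twice-daily topical dosing for 2 weeks in the vehicle chosen for phase 1 studies. Wax ester production was measured across a range of doses, and ED50 was expressed as % dose. Data are mean ± SEM, N = 5.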

Syrian golden hamster [12] = assay: Reduction in wax ester-associated sebaceous gland size decrease in Syrian golden hamster ear model for sebum administered topically BID 5 days a week for 2 weeks measured 18 to 24 hrs after the final dose; type: functional, organism-based; details: Mesocricetus auratus
In short: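 Hamsters were dosed on the ear twice daily for 2 weeks. Sebaceous gland size was quantified by fatty acid synthase immunohistochemical staining and correlated with wax ester reduction by correlation coefficient.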

Syrian golden hamster [13] = assay: Toxicity in Syrian golden hamster ear model for sebum assessed as cytotoxicity-mediated sebaceous gland size administered topically BID 5 days a week for 2 weeks measured 18 to 24 hrs after the final dose; type: organism-based, Mesocricetus auratus; details: in vivo, topical_or_ocular
In short: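 After 2 weeks of twice-daily topical application to hamster ears, sebocytes were examined histopathologically for cytotoxic changes alongside the reduction in sebaceous gland size.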

[14] = Drug level in Syrian golden hamster sebaceous gland at 0.2% administered topically after 8 hrs; type: ADME, tissue-based, Mesocricetus auratus; details: topical or ocular, read-out: Drug uptake
[15] = Elimination half life in Syrian golden hamster sebaceous gland at 0.2% administered topically after 8 hrs; type: ADME, tissue-based, Mesocricetus auratus; details: topical or ocular, read-out: beta t1/2 (converted)
[16] = Intrinsic clearance in human liver microsomes after 1 hr by LC/MS/MS method; type: ADME, Microsome
[17] = Clearance in rat at 1 mg/kg, iv; type: ADME, organism-based; parameters: dose 1 mg/kg, route intravenous; details: in vivo
[18] = Clearance in human; type: ADME, organism-based; details: in vivo
Rattus norvegicus [19] = assay: Liver blood flow in rat at 1 mg/kg, iv; type: ADME, organism-based; parameters: dose 1 mg/kg, route intravenous; details: in vivo
Mus musculus [20] = assay: Toxicity in BALB/c mouse assessed as skin sensitization at 25% administered for 4 days; type: organism-based; details: in vivo, 96 h
Mus musculus [21] = assay: Toxicity in BALB/c mouse assessed as lymph node contact hypersensitivity at 25% administered for 4 days; type: organism-based; details: in vivo, 96 h
Sus scrofa [22] = assay: Toxicity in minipig assessed as dermal toleration at 25% administered topically BID for 7 days; type: organism-based; details: pig, in vivo, topical_or_ocular, 168 h
Sus scrofa [23] = assay: Toxicity in minipig assessed as systemic antiandrogenic effect at 25% administered topically BID for 7 days; type: organism-based; details: pig, in vivo, topical_or_ocular, 168 h
Rattus norvegicus [24] = assay: Toxicity in Sprague-Dawley rat assessed as systemic antiandrogenic effect at 0.5 to 300 mg/kg, po administered once-daily for 7 days; type: organism-based; parameters: dose 0.5-300 mg/kg, route oral; details: in vivo, 168 h

N#Cc1ccc(Sc2ccccc2F)cc1C(F)(F)F
IC50 (Progesterone receptor): 6.95 µM | log K [1]: 4.48 | inhibition (INH) (Syrian golden hamster [2]): 50% | inhibition (INH) (Syrian golden hamster [3]): 64%

N#Cc1ccc(O[C@@H]2CCCC[C@H]2C#N)cc1C(F)(F)F
log K [1]: 3.03 | logD [4]: 3.4

N#Cc1ccc(Oc2ccc(F)cc2F)cc1C(F)(F)F
IC50 (Androgen receptor [5]): 0.488 µM | IC50 (Androgen receptor [6]): 0.06 µM | IC50 (Progesterone receptor): > 10 µM | log K [1]: 4.06 | inhibition (INH) (Syrian golden hamster [2]): 24% | inhibition (INH) (Syrian golden hamster [3]): 31%

C[C@H](O)CC[C@H](C)Oc1ccc(C#N)c(C(F)(F)F)c1
log K [1]: 2.06 | logD [4]: 3.73

CSc1ccc(CN2CC(C)(C)[C@@H](Oc3ccc(C#N)c(C(F)(F)F)c3)C2=O)cc1
IC50 (Androgen receptor [5]): 0.316 µM | IC50 (Androgen receptor [6]): 0.028 µM | IC50 (Progesterone receptor): > 10 µM | log K [1]: 4.6 | inhibition (INH) (Syrian golden hamster [7]): 75% | inhibition (INH) (Syrian golden hamster [8]): 89%

CCCN1CC(C)(C)[C@@H](Oc2ccc(C#N)c(C(F)(F)F)c2)C1=O
log K [1]: 2.74 | logD [4]: 3.33

CC1(C)CN(Cc2ccccc2F)C(=O)[C@@H]1Oc1ccc(C#N)c(C(F)(F)F)c1
IC50 (Androgen receptor [5]): 0.174 µM | IC50 (Androgen receptor [6]): 0.044 µM | IC50 (Progesterone receptor): 4.82 µM | log K [1]: 3.95 | inhibition (INH) (Syrian golden hamster [2]): 42% | inhibition (INH) (Syrian golden hamster [3]): 72%

CC1(C)CN(Cc2ccccc2)C(=O)[C@@H]1Oc1ccc(C#N)c(C(F)(F)F)c1
IC50 (Androgen receptor [5]): 0.1 µM | IC50 (Androgen receptor [6]): 0.038 µM | IC50 (Progesterone receptor): 4.4 µM | IC50 (Estrogen receptor): > 10 µM | IC50 [9]: > 10 µM | IC50 (Glucocorticoid receptor): > 10 µM | log K [1]: 3.92 | log K [10]: 3.85 | logD [4]: 4.88 | inhibition (INH) (Syrian golden hamster [2]): 61% | inhibition (INH) (Syrian golden hamster [3]): 78% | ED50 (Syrian golden hamster [11]): 0.02 mg/cm2 | Activity (Syrian golden hamster [12]): Active | Activity (Syrian golden hamster [13]): Non-toxic | concentration at 8 h [14]: 156 µM | half-life [15]: 7 h | CLint scaled [16]: 7.26 L/h/kg | clearance [17]: 3.42 L/h/kg | clearance [18]: 0.96 L/h/kg | LBF (Rattus norvegicus [19]): 80% | Activity (Mus musculus [20]): Non-toxic | Activity (Mus musculus [21]): Non-toxic | Activity (Sus scrofa [22]): Non-toxic | Activity (Sus scrofa [23]): Non-toxic | Activity (Rattus norvegicus [24]): Non-toxic
